For data set [1], the target named is Aldo-keto reductase family 1 member B1 (Bos taurus, UniProt P16116). As to the kind of experiment: Inhibition of bovine lens aldose reductase using DL-glyceraldehyde as substrate assessed as NADPH oxidation measured for 10 mins by spectrophotometric analysis. An outline of the steps: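 Aldose reductase isolated from bovine lens (enzyme at 750 µg/mL protein) in 50 mM PBS pH 6.2 with β-mercaptoethanol, Li2SO4 and NADPH, compounds across a 0.1–10 range. Reaction started with DL-glyceraldehyde. Fall in NADPH absorbance at 340 nm followed for 10 min.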

Data set [2] is described as follows: Induction of nitric oxide release at 10^-4 M after 1 hr by Griess assay in presence of L-cysteine relative to control. It is filed as physicochemical. The settings on record: 100 µM. An outline of the steps:
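Thiol-triggered NO release: compounds at final 10^-4 M incubated 1 h at 37 °C with L-cysteine. 1 mL of mixture treated with Griess reagent (sulfanilamide, N-naphthylethylenediamine dihydrochloride, phosphoric acid), held 10 min at room temperature, absorbance read at 540 nm. Percent NO released relative to a theoretical maximum of 1 mol NO/mol compound. Sodium nitroprusside served as positive control.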

For data set [3], the target named is Aldo-keto reductase family 1 member B1 (Bos taurus) (UniProt P16116). Description: Ratio of 4-(5-hydroxy-4-oxo-2-phenyl-4H-chromen-7-yloxy)butyl nitrate IC50 to compound IC50 for bovine lens aldose reductase.
For data set [4] the target is unchanged. As to the kind of experiment: Ratio of quercetin IC50 to compound iC50 for bovine lens aldose reductase.

Structures are written as SMILES.

As for `CCCCCCOc1cc(O)c2c(=O)cc(-c3ccc4c(c3)OCCO4)oc2c1`, the IC50 in data set [1] turned out to be 1710 nM. In the case of `O=c1cc(-c2ccc(O)c(O)c2)oc2cc(OCCCCCCO[N+](=O)[O-])cc(O)c12`, the Activity in data set [2] was determined as 4.637%. The IC50 in data set [1] was 491 nM.

Consider `CCCCOc1cc(O)c2c(=O)cc(-c3ccc(O)c(O)c3)oc2c1`, for which the half-inhibitory concentration (IC50) in data set [1] turned out to be 769 nM.

Turning to `O=C(COc1cc(O)c2c(=O)cc(-c3ccc4c(c3)OCCO4)oc2c1)OCCCCCCO[N+](=O)[O-]`, the Activity in data set [2] is 1.14%. For the same molecule, the half-maximal inhibitory concentration (IC50) in data set [1] is 1300 nM. Turning to `O=c1cc(-c2ccc3c(c2)OCCO3)oc2cc(OCCCCO[N+](=O)[O-])cc(O)c12`, the Ratio IC50 in data set [3] is 2.3. In data set [2], the Activity is 2.813%. The IC50 in data set [1] came to 127 nM.

For the molecule `O=c1cc(-c2ccc3c(c2)OCCO3)oc2cc(OCCO[N+](=O)[O-])cc(O)c12`, the Ratio IC50 in data set [4] turned out to be 28.5. Further, the Activity in data set [2] was determined as 2.111%. Also, the IC50 in data set [1] came to 99 nM. As to `O=c1cc(-c2ccc(O)c(O)c2)oc2cc(OCCCCO[N+](=O)[O-])cc(O)c12`, the Activity in data set [2] is given as 2.345%. Also, the IC50 in data set [1] stood at 472 nM. For the molecule `CCOc1cc(O)c2c(=O)cc(-c3ccc4c(c3)OCCO4)oc2c1`, the IC50 in data set [1] was determined as 1190 nM. In the case of `CCCCOC(=O)COc1cc(O)c2c(=O)cc(-c3ccc4c(c3)OCCO4)oc2c1`, the IC50 in data set [1] came out at 523 nM.

Consider `O=c1cc(-c2ccc(O)c(O)c2)oc2cc(O)cc(O)c12` [LUTEOLIN], for which the IC50 in data set [1] was found to be 754 nM. For the molecule `CCCCOc1cc(O)c2c(=O)cc(-c3ccc4c(c3)OCCO4)oc2c1`, the half-inhibitory concentration (IC50) in data set [1] is 1250 nM. Take `O=c1cc(-c2ccc3c(c2)OCCO3)oc2cc(OCCCCCCO[N+](=O)[O-])cc(O)c12`: the Activity in data set [2] is 1.328%. The concentration for half-maximal inhibition (IC50) in data set [1] came out at 445 nM.

For the molecule `O=C(COc1cc(O)c2c(=O)cc(-c3ccc4c(c3)OCCO4)oc2c1)OCCO[N+](=O)[O-]`, the Activity in data set [2] amounted to 1.018%. The IC50 in data set [1] was determined as 445 nM. Consider `O=c1cc(-c2ccc(O)c(O)c2)oc2cc(OCCO[N+](=O)[O-])cc(O)c12`, for which, in data set [2], the Activity is recorded as 1.07%. Besides, in data set [1], the IC50 was determined as 168 nM. With `CCCCCCOc1cc(O)c2c(=O)cc(-c3ccc(O)c(O)c3)oc2c1`, the half-inhibitory concentration (IC50) in data set [1] is 1810 nM. With `CCOc1cc(O)c2c(=O)cc(-c3ccc(O)c(O)c3)oc2c1`, the IC50 in data set [1] turned out to be 604 nM. In the case of `O=C(COc1cc(O)c2c(=O)cc(-c3ccc4c(c3)OCCO4)oc2c1)OCCCCO[N+](=O)[O-]`, the Activity in data set [2] is reported as 1.351%. In addition, the IC50 in data set [1] was found to be 491 nM. Turning to `CCCCCCOC(=O)COc1cc(O)c2c(=O)cc(-c3ccc4c(c3)OCCO4)oc2c1`, in data set [1], the IC50 is 2830 nM. Regarding `CCOC(=O)COc1cc(O)c2c(=O)cc(-c3ccc4c(c3)OCCO4)oc2c1`, the IC50 in data set [1] turned out to be 506 nM.

For the origin of these results see ChEMBL document CHEMBL2406946 (Bioorg Med Chem, 2013).
